The nature of series [1]: Half life in rat liver microsomes. The format is ADME, Microsome. Put shortly: (§1)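 Liver microsome half-life (min) measured in human, mouse, rat, dog and cyno liver microsomes.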
In general terms: Liver microsomes are vesicles of endoplasmic reticulum, rich in cytochrome P450 enzymes.

Series [2] is described as follows: Half life in dog liver microsomes. The format is ADME, Canis lupus familiaris, Microsome. Put shortly:
as §1

The nature of series [3]: Metabolic stability in human liver microsomes assessed as parent compound remaining. The format is ADME, Microsome. A digest of the protocol:
(§2)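 Test compound at 0.5 μM initial concentration incubated with human, mouse or rat liver microsomes (protein 1 mg/mL). Metabolic stability reported as percent of parent compound remaining after incubation.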

A short description of series [4]: Metabolic stability in mouse liver microsomes assessed as parent compound remaining. The format is ADME, Microsome. Put shortly: as §2
Series [5] can be described thus: Metabolic stability in rat liver microsomes assessed as parent compound remaining. The format is ADME, Microsome. A digest of the protocol:
as §2

The target of series [6] is T1, Nuclear receptor ROR-gamma (Homo sapiens, UniProt P51449).
T1 sequence (P51449 whole entry): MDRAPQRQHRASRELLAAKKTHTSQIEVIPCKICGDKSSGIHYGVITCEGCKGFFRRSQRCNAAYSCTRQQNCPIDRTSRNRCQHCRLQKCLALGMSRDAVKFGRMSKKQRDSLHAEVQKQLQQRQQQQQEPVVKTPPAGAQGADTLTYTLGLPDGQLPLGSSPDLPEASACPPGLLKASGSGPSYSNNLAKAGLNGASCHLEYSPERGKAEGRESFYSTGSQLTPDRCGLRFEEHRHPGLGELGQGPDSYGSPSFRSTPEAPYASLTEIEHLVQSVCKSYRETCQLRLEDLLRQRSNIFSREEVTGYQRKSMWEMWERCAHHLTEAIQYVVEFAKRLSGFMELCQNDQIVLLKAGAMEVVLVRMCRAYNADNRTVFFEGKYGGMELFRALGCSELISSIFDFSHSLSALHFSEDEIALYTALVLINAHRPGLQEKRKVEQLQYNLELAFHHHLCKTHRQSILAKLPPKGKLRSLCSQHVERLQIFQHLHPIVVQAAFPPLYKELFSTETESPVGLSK
The series can be described thus: Inverse agonist activity at recombinant full-length human Gal4-fused RORgammat expressed in human Jurkat cells incubated for 18 hrs by steady-glo luciferase reporter gene assay. The format is cell-based. For orientation: In a reporter assay the amount or activity of a reporter protein is the signal.

In series [7] the target is T1, Nuclear receptor ROR-gamma. The series is described as follows: Inverse agonist activity at RORgammat in CD3 and CD28-stimulated human whole blood assessed as suppression of IL17 preincubated for 1 hr followed by CD3 and CD28 stimulation measured after 20 hrs by AlphaLISA method. The format is tissue-based. (Alpha assays give light when donor and acceptor beads are brought close together.)

A short description of series [8]: Half life in human liver microsomes. The format is ADME, Microsome. Put shortly:
as §1

The nature of series [9]: Half life in mouse liver microsomes. The format is ADME, Microsome. Put shortly: as §1
The nature of series [10]: Half life in cynomolgus monkey liver microsomes. The format is ADME, Macaca fascicularis, Microsome. A digest of the protocol: as §1
A short description of series [11]: Permeability across apical to basolateral membrane in human Caco-2 cells. The following applies: read-out: permeability. The format is ADME, cell-based. A digest of the protocol:
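Caco-2 monolayer permeability, apical-to-basolateral direction (Pc, nm/s). An efflux ratio is also reported.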

SMILES strings stand for the structures. pEC50: −log10 of the molar value.

The half-life is the time needed for the level to fall by half in the phase considered. As a reminder, the pEC50 is −log10 of the EC50, conventionally taken in molar units.

Regarding `CC(C)(O)CNC(=O)[C@@H]1CC[C@@]2(S(=O)(=O)c3ccc(F)cc3)c3ccc(C(F)(C(F)(F)F)C(F)(F)F)cc3CC[C@@H]12`, the half-life came to 18 min in series [1] and 27 min in series [2].

As to `CC(C)(O)CC(=O)N[C@@H]1CC[C@@]2(S(=O)(=O)c3ccc(F)cc3)c3ccc(C(F)(C(F)(F)F)C(F)(F)F)cc3CC[C@@H]12`, the Stabilty in series [3] worked out at 97%; in series [4], 86%; in [5] it was 90%.

With `CC(C)(N)CC(=O)N[C@@H]1CC[C@@]2(S(=O)(=O)c3ccc(F)cc3)c3ccc(C(F)(C(F)(F)F)C(F)(F)F)cc3CC[C@@H]12`, the Stabilty in series [3] is reported as 98%; in series [4], 85%; in series [5] it was 89%.

As for `O=C(N[C@@H]1CC[C@@]2(S(=O)(=O)c3ccc(F)cc3)c3ccc(C(F)(C(F)(F)F)C(F)(F)F)cc3CC[C@@H]12)C1(O)CCCCC1`, the Stabilty is 50% in series [3], 56% in series [4] and 22% in series [5].

As for `CC(=O)N1CCC(C(=O)N[C@@H]2CC[C@@]3(S(=O)(=O)c4ccc(F)cc4)c4ccc(C(F)(C(F)(F)F)C(F)(F)F)cc4CC[C@@H]23)CC1`, the values for the Stabilty in series [3], in series [4] and in series [5] were 61%, 67% and 100%, respectively.

On to `CN(C(=O)C(C)(C)O)[C@@H]1CC[C@@]2(S(=O)(=O)c3ccc(F)cc3)c3ccc(C(F)(C(F)(F)F)C(F)(F)F)cc3CC[C@@H]12`, for which the pEC50 in series [6] was 7.35; in series [7], 5.56.

On to `O=C(NCCO)N[C@@H]1CC[C@@]2(S(=O)(=O)c3ccc(F)cc3)c3ccc(C(F)(C(F)(F)F)C(F)(F)F)cc3CC[C@@H]12`, for which the Stabilty in series [3] was 97%; in series [4], 93%; in series [5], 41%.

As to `O=C(CO)N[C@@H]1CC[C@@]2(S(=O)(=O)c3ccc(F)cc3)c3ccc(C(F)(C(F)(F)F)C(F)(F)F)cc3CC[C@@H]12`, the values for the Stabilty in [3], in series [4] and in [5] were 82%, 65% and 34%, respectively.

With `CC(C)(N)C(=O)N[C@@H]1CC[C@@]2(S(=O)(=O)c3ccc(F)cc3)c3ccc(C(F)(C(F)(F)F)C(F)(F)F)cc3CC[C@@H]12`, the pEC50 in [6] was 7.52; in series [7], 6.79. For the same molecule, the Stabilty in [3] came out at 80%; in series [4], 100%; in series [5], 100%.

Consider `CC(C)(C(=O)N[C@@H]1CC[C@@]2(S(=O)(=O)c3ccc(F)cc3)c3ccc(C(F)(C(F)(F)F)C(F)(F)F)cc3CC[C@@H]12)N1CCNCC1`, for which, in series [6], the negative-log EC50 (pEC50) was 7.20. The Stabilty in [3] amounted to 74%; in [4], 78%; in series [5], 97%.

Turning to `CC(C)(C(=O)N[C@@H]1CC[C@@]2(S(=O)(=O)c3ccc(F)cc3)c3ccc(C(F)(C(F)(F)F)C(F)(F)F)cc3CC[C@@H]12)N1CCOCC1`, the Stabilty in [3] worked out at 0.3%; in series [4], 0.3%; in series [5], 0.4%.

With `O=C(N[C@@H]1CC[C@@]2(S(=O)(=O)c3ccc(F)cc3)c3ccc(C(F)(C(F)(F)F)C(F)(F)F)cc3CC[C@@H]12)C1(O)CCNCC1`, the values for the Stabilty in series [3], in series [4] and in series [5] were 100%, 88% and 83%, respectively.

Regarding `O=C(N[C@@H]1CC[C@@]2(S(=O)(=O)c3ccc(F)cc3)c3ccc(C(F)(C(F)(F)F)C(F)(F)F)cc3CC[C@@H]12)C1(O)CCOCC1`, the values for the Stabilty in [3], in series [4] and in series [5] were 100%, 75% and 66%, respectively.

Turning to `CC(=O)N[C@@H]1CC[C@@]2(S(=O)(=O)c3ccc(F)cc3)c3ccc(C(F)(C(F)(F)F)C(F)(F)F)cc3CC[C@@H]12`, the results for the Stabilty in [4] and in series [5] were 90% and 100%, respectively.

For `C[C@@H](O)C(=O)N[C@@H]1CC[C@@]2(S(=O)(=O)c3ccc(F)cc3)c3ccc(C(F)(C(F)(F)F)C(F)(F)F)cc3CC[C@@H]12`, the Stabilty in [3] was 71%; in series [4], 70%; in [5] it was 14%.

For the molecule `CC(C)(O)CNC(=O)N[C@@H]1CC[C@@]2(S(=O)(=O)c3ccc(F)cc3)c3ccc(C(F)(C(F)(F)F)C(F)(F)F)cc3CC[C@@H]12`, the Stabilty in series [3] was determined as 54%; in series [5], 42%.

`CS(=O)(=O)N[C@@H]1CC[C@@]2(S(=O)(=O)c3ccc(F)cc3)c3ccc(C(F)(C(F)(F)F)C(F)(F)F)cc3CC[C@@H]12`: the results for the pEC50 in series [6] and in [7] were 8.14 and 6.80, respectively.

As to `CNC(=O)N[C@@H]1CC[C@@]2(S(=O)(=O)c3ccc(F)cc3)c3ccc(C(F)(C(F)(F)F)C(F)(F)F)cc3CC[C@@H]12`, the results for the Stabilty in [3], in series [4] and in series [5] were 40%, 32% and 10%, respectively.

Turning to `CC(=O)NCC(=O)N[C@@H]1CC[C@@]2(S(=O)(=O)c3ccc(F)cc3)c3ccc(C(F)(C(F)(F)F)C(F)(F)F)cc3CC[C@@H]12`, the values for the Stabilty in series [3], in series [4] and in series [5] were 100%, 93% and 10%, respectively.

In the case of `[2H]C([2H])([2H])N1C(=O)C(O)CC1C(=O)N[C@@H]1CC[C@@]2(S(=O)(=O)c3ccc(F)cc3)c3ccc(C(F)(C(F)(F)F)C(F)(F)F)cc3CC[C@@H]12` (single isomer, unassigned), the pEC50 was 7.91 in [6] and 6.87 in [7]. Also, the Stabilty in series [3] is reported as 99%; in series [4], 100%; in series [5], 100%.

`[2H]C([2H])([2H])N1C(=O)C(F)CC1C(=O)N[C@@H]1CC[C@@]2(S(=O)(=O)c3ccc(F)cc3)c3ccc(C(F)(C(F)(F)F)C(F)(F)F)cc3CC[C@@H]12` (single isomer, unassigned): the results for the Stabilty in series [3], in series [4] and in series [5] were 100%, 86% and 100%, respectively. The half-life in [8] is 46 min; in series [9] it was 38 min; in [1] it was 56 min; in series [2], 120 min; in series [10], 24 min. Besides, the Papp A→B in series [11] amounted to 9.2 ×10⁻⁶ cm/s.

Source of the values: ChEMBL document CHEMBL4819034, “Tricyclic-Carbocyclic RORγt Inverse Agonists-Discovery of BMS-986313” (J Med Chem, 2021).
